Measurements gathered from unrelated publications.
Compare with care: the assays were run in different laboratories.
Target: Dual specificity tyrosine-phosphorylation-regulated kinase 1A (DYRK1A, Homo sapiens, UniProt Q13627)
Method: competition with immobilised ligand

`CSc1cccnc1N1CCN(Cc2nc3ccccc3[nH]2)CC1` has a remaining binding of 79% (cell-free assay; 1 µM).
`COc1ncc2cc3ccccc3nc2c1C#N` has a remaining binding of 74% (cell-free assay; 5 µM).
`CN([C@@H]1CCc2c(CC(=O)O)c3ccccc3n2C1)S(=O)(=O)c1ccc(F)cc1` has a remaining binding of 69% (cell-free assay; 1 µM).
For `O=C(NCCCN1CCOCC1)c1ccc(Nc2nccc(-c3cc4ccccc4s3)n2)cc1`, the remaining binding was 41% (binding; 1 µM).
`O=C(NC[C@@H]1[C@H]2CN(C(=O)OCc3cc(C(F)(F)F)cc(C(F)(F)F)c3)C[C@@H]12)c1ccc2[nH]nnc2c1` gave a remaining binding of 86% (cell-free assay; 1 µM).
`C=CC(=O)N1CCC(C(=O)NCC(=O)N2CCN(c3nc(-c4cnc(N)nc4C(F)F)nc(N4CCOCC4)n3)CC2)CC1` gave a remaining binding of 94% (binding; 1 µM).
With `Cc1cnc(Nc2ccc(C(=O)N3CCC(N4CCCC4)CC3)cc2)nc1-c1cc2ccccc2s1` the remaining binding was 19% (binding; 1 µM).
For `CNC(=O)[C@@H]1CC[C@@H](n2c(-c3ccc4cnccc4c3)nc3ccc(C(=O)NCc4cccc(C(N)=O)c4)cc32)C1`, the remaining binding was 100% (binding; 1 µM).
The remaining binding of `O=C(c1ccc(Nc2nccc(-c3cc4ccccc4s3)n2)cc1)N1CCC(N2CCCC2)CC1` is reported as 68% (binding; 1 µM).
With `COc1cnc(Nc2cccc(S(N)(=O)=O)c2)nc1N1CCN(c2ccccc2)C(=O)C1` the remaining binding was 91% (binding; 1 µM).
`O=C(NCC1CCOCC1)c1n[nH]cc1NC(=O)c1c(F)cccc1F` gave a remaining binding of 0.4% (binding; 1 µM).
For `Nc1ncc2c(n1)-c1c([nH]c3ccc(C#CC4CC4)cc13)CCCC2`, the remaining binding was 100% (binding; 1 µM).
`COc1ccc2c(c1)O[C@@H](c1ccc(OC)c(OC)c1)C[C@H]2NC(=O)C1(c2ccc3c(c2)OC(F)(F)O3)CC1` gave a remaining binding of 80% (cell-free assay; 1 µM).
`c1cncc(-c2cccc(Nc3nccc(NC4CCCCC4)n3)c2)c1` has a remaining binding of 26% (binding; 10 µM).
